According to the EternaBench riboswitch data:

Tested on: MS2 coat protein
Test: apparent Kd, MS2 coat protein; higher = weaker binding; RNA-MaP array; FMN 200 µM where present
Procedure, shortened: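 Apparent Kd: the median of filtered binding-curve fits from single clusters. Designs were transcribed on Illumina sequencing-chip clusters by stalled E. coli RNA polymerase and titrated with SNAP-549-labelled MS2 coat protein from 0.7 or 1.5 nM, doubling to 3 µM, in 100 mM Tris-HCl pH 7.5, 80 mM KCl, 4 mM MgCl2, BSA, DTT, yeast tRNA and Tween-20. Each series ran without and then with constant ligand, and green signal was normalised to red-channel RNA signal and control-cluster median Fmax.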

[1] = designed as: OFF switch for flavin mononucleotide, no ligand
[2] = ligand present: flavin mononucleotide, designed as: OFF switch for flavin mononucleotide
[3] = designed as: ON switch for flavin mononucleotide, no ligand
[4] = ligand present: flavin mononucleotide, designed as: ON switch for flavin mononucleotide

Row | Sequence | apparent Kd [1] [nM] | apparent Kd [2] [nM] | apparent Kd [3] [nM] | apparent Kd [4] [nM]
1 | AAGUCAGCAGGAUAUGCGAUGGUGUACUAGGUAGUUUACCCACAUGAGGAUCACCCAUGUAGAAGGGCUGGCUA | 59.1 | 148 |  | 
2 | GUGGUUCGCGAGAAGGGAGCUUAAGGACGCGGCUCAGGAUAUCGUACAUGAGGAUCACCCAUGUGCUGGCAUCUCCAGUGCGUG | 118 | 56.1 |  | 
3 | AUCGGAUUGUAGAAGGGUGACAUGAGGAUCACCCAUGUUCAAAUGCGUUUUUCGGUAAUUGUUCCACAGGAUAUACUGUCCGAG |  |  | 675 | 139
4 | GGUACUCAAAGAGUACCAAUACGAACAUGAGGAUCACCCAUGUAGGAUAUGCUACUCAAAGAGUAGCAGAAGGACAUGUACCUA | 17.5 | 99.2 |  | 
5 | UUAAUGUGAGGAUAUCAAGUGUGAUAGAGUAAUGGUAAAUAUGAGAAGGCACAUGAGGAUCACCCAUGUUCUUC | 15.7 | 17.4 |  | 
6 | GCACUGGAUGUAGGAUAUCAGGACGAUAAGUCCUGAGAAGGACAUGAGGAUCACCCAUGUGCCUUAACCAGUGCAUAUAAUAUA | 12.9 | 17.3 |  | 
7 | UUAGAGGAUUAAGGAUAUGCAGAGAGAUCAUGCGCGUCGCGCACAUGAGGAUCACCCAUGUAAGAGCAGAAGGUAACUAUGAUC | 19.9 | 18.4 |  | 
8 | CGAUGAGUAGGAUAUGCGUCGGAUGCAUCUGCAUGUCACUUACAUGAGGAUCACCCAUGUAGAAGGGCUCGUUC | 19 | 26 |  | 
9 | GGAUCGAGUGUGAGGAUAUACCACUGGAUACAGUGGUAGAAGGCACAUGAGGAUCACCCAUGUCCCUACGAUCC | 32.9 | 204 |  | 
10 | CCCGUGUUAGGAUAUACGGCACACCCGCCAGCGGGUAUAUAGUAGAAGGAACAUGAGGAUCACCCAUGUAUAGC | 16.1 | 46.6 |  | 
11 | CCAUGGCAUGUAGGAUAUGUCUGACAAAGUCAGACAGAAGGACAUGAGGAUCACCCAUGUAGGAAAUAACCACAUAAGCCAUGG | 6.32 | 5.86 |  | 
12 | GGUGGACAUGAGGAUCACCCAUGUGAGGAUAUCGGCUGGUACGUGUUGGCUGGCAUCUCGAGAAGGCACAUAGG | 166 | 49.3 |  | 
13 | GAUCCUUCUGUUAGGAUAUGCUUCGGGCUUCCGCAGCAGAAGGAACAUGAGGAUCACCCAUGUCAAAUAAAAUC | 22.9 | 94.1 |  | 
14 | UUGUUGUGUGGAGGAUAUGCACUAACUGUUAGCGCAGAAGGCCACAUGAGGAUCACCCAUGUCCGGGUUACUGCCUAAGGAGUG | 71.9 | 230 |  | 
15 | AAAAAACAUGAGGAUCACCCAUGUAAAAAAAUCACAGGAUAUAAGGUCGCGAAAGCGACCUUAGAAGGGUGAUCAA |  |  | 443 | 105
16 | AAAACGAUGUGAGGAUAUCACCGCUGUGACGGCUGAGAAGGCACAUGAGGAUCACCCAUGUGCAGGCGUGUGUGGGUAAUCCAA | 186 | 139 |  | 
17 | GCUCAGUAAGGAUAUUAAUGGCACUGUUAUUCAGCGCCAGCUGAGAAGGUACAUGAGGAUCACCCAUGUGGUGA | 228 | 135 |  | 
18 | ACAUGAUAUGUAGGAUAUCACAUUAAUUGUUUUAUAAUUGUAUUUUGGAUUUGAGAAGGACAUUUACAUGAGGAUCACCCAUGU | 15.6 | 12.3 |  | 
19 | GGUACCUUUACAGGAUAUGCUAUCCUUUGGGUAGCAGAAGGGUGAUACAUGAGGAUCACCCAUGUGGUGCCAGGGCGUGAGCCC |  |  | 93.2 | 313
20 | GCUAUGUCAGGAUAUGCUAGUGCUAGUGAAAGCUAGUGCUAGUAGAAGGGACAUGAGGAUCACCCAUGUGUAGU | 108 | 374 |  | 
21 | CAGGCCUUAGGAUAUACACGGUGUCGAACGAGCUCCUACACACAUGAGGAUCACCCAUGUAGAAGGAAGGGAUA | 24.6 | 32 |  | 
22 | AUUAUUAAAGUGAGGAUAUCUAGAGCCUCGGCUCUAGAGAAGGCACAUGAGGAUCACCCAUGUCUCAAUUAUUA | 19.1 | 56.1 |  | 
23 | CUUAAACAUGAGGAUCACCCAUGUCAGGAUAUGAUACUAUGUACUUCGGUACAUAGUAUCAGAAGGGAUAUGAA | 49 | 64.8 |  | 
24 | GGUUGUCAUAGUCAUCCUUAACGAACAUGAGGAUCACCCAUGUAGGAUAUGCUACUCAAAGAGUAGCAGAAGGGCGUGUGUCUU | 56.6 | 62.9 |  | 

Row | Sequence | apparent Kd [1] [nM] | apparent Kd [2] [nM] | apparent Kd [3] [nM] | apparent Kd [4] [nM]
25 | AAAUAAAUUAGUAUGAUAUCUUCACAUGAGGAUCACCCAUGUCAGGAUAUUUGUCCUAAAAGGACAGAGAAGGGACAUACUAUA | 6.08 | 8.31 |  | 
26 | GUUCUUCCUGUAAGGAUAUCCAUGUAUCAAUGUAUGGAGAAGGUACAUGAGGAUCACCCAUGUCACCCGCGUUA | 16.6 | 39.8 |  | 
27 | GGAUCGAAAGUGAGGAUAUGCUGGUCCUUGGAUCAGCAGAAGGCACAUGAGGAUCACCCAUGUUUCCACGGUCC | 19.5 | 91 |  | 
28 | ACGCAUUGCCUUUGGUAGUGCGUAACAUGAGGAUCACCCAUGUAGGAUAUGGUAGGCUUUGCUUACCAGAAGGACAUUAUAAAC | 29.3 | 48.5 |  | 
29 | ACAUGAGGAUCACCCAUGUUUUUCGGGUACUCUUUUUACAGCAAGGAUAUGCAUUAUUUAUGUACGCAGAAGGUGCUUUACGUC | 77 | 138 |  | 
30 | UGAUAGGACAGAGGAUAUACGUGCUAGAGAUACUAGCAAAAUUUCCUAACAUGAGGAUCACCCAUGUAGAAGGCUGUCCUAUCU | 6.73 | 14.2 |  | 
31 | GUAGUGUAUGUAGGAUAUGCGAAGCAAAGCUUCGCAGAAGGACAUGAGGAUCACCCAUGUAUUGCAGCCUGCAAUCAGGCUGCU | 42.2 | 184 |  | 
32 | GAGCGAGGGACAGGAUAUGCGGCGAAACUCGCCGCAGAAGGGUCGACAUGAGGAUCACCCAUGUCCUUACGCUCCAAGUAGAGG |  |  | 97 | 488
33 | GUCCUUAACAAGGAUAUCGGGCGGGUUUUUGUUUGAGAAGGUGUGACAUGAGGAUCACCCAUGUGGCGCGUGGG | 355 | 383 |  | 
34 | CCAGCGUAUGUGAGGAUAUGCUGGUCCUUGGAUCAGCAGAAGGCACAUGAGGAUCACCCAUGUGGUGUCGUUGG | 303 | 37 |  | 
35 | GAGAUACAUGAGGAUCACCCAUGUGAGGAUAUCGGUUGGAGGAGGUGGAGGUUGAGUACGAGAAGGCACGGAUC | 25 | 28.3 |  | 
36 | AUUUGUAACCAGAAGGACAUGAGGAUCACCCAUGUAGGAUAUGGGCUUCUCAGGGCUGAGGAGUGAUCCCACAGGGACUUACGG |  |  | 117 | 18
37 | AUGUUACAUGAGGAUCACCCAUGUGAGGAUAUGUGUAUCCCUAAAAAAGUGUGGGACCAUAGAAGGCAUUUGGA | 59.1 | 64.1 |  | 
38 | CCAGCGUGUGUGAGGAUAUGCUGGUCCUUGGAUCAGCAGAAGGCACAUGAGGAUCACCCAUGUGAGAACGUUGG | 23.1 | 105 |  | 
39 | UUUUCUUUUGUGAGGAUAUACUUCUUUUUCUUUUUGUAGAAGGCACAUGAGGAUCACCCAUGUUUUCUUUUCUC | 12.1 | 16 |  | 
40 | GGACGUUACAUCUACAUGAGGAUCACCCAUGUCUCUUGAGAUGAGGAUAUGUAUACGAAUCGUUUAUAGAAGGCAUGAACGUCC |  |  | 144 | 138
41 | AGAUAGUCAGGAUAUACAUGGAUGAUACACGUAUUUCCACUACAUGAGGAUCACCCAUGUAGAAGGGACUAUCA | 27.6 | 15.1 |  | 
42 | AGCGUGUGAGGAUAUGCGGACUCCGGUAAAUCUGGAGUCCAGUAGAAGGCACAUGAGGAUCACCCAUGUGAGAU | 35.8 | 124 |  | 
43 | CAGUUCUGAGGAUAUCCAUCCUCCUACAUGAGGAUCACCCAUGUUUCCCUCUGGGUUUUCGGAGAAGGCAGUUAUU | 321 | 556 |  | 
44 | UAGUCGGUAGAUAAUAAUGAUUACAUGAGGAUCACCCAUGUAUAGGAUAUCGUCAGGAAUACUGACGAGAAGGAUACAUCCGAC | 18 | 26.5 |  | 
45 | CCGCUGUGAGGAUAUUAGUAGUAGUCAGAAUAGACUAUUACUGAGAAGGCACAUGAGGAUCACCCAUGUCGCGG | 31.2 | 43.1 |  | 
46 | AAUUAUAUACAGAAGGAGUUAAAAGGAGUAUUACUAGGAUAUGUUCACAUGAGGAUCACCCAUGUCAUAUUGGGAUUUAUUUUU | 27.2 | 25.7 |  | 
47 | AGCUGUGGCCGAGGAUAUCUAACAAUCCUAACCGAAAUAUAAUCGGACAUGAGGAUCACCCAUGUAGAGAAGGCGGUCUCAGCA | 92.4 | 237 |  | 
48 | CCUCUAACCUAGGAUAUAGGUAGACCUAGUCGCCUAGAAGGAGGUACAUGAGGAUCACCCAUGUAUAUUGGGCU | 277 | 127 |  | 
